Measured values gathered from unrelated publications.
Each line is one published result; the experiments were not run side by side.
Target: D(2) dopamine receptor (DRD2, Homo sapiens, UniProt P14416)

SMILES | observed | mode | technique | cells | concentration | measurement | result
CCOc1ccc(CNCC(O)c2ccccc2)cc1Br (stereo not shown) | enzyme activity | inhibitor |  |  | 10 µM | inhibition | 36.2%
COc1cccc(OC[C@@H]2CN(CCN3CCc4ccccc43)CCO2)c1 | ligand displacement |  | radioligand |  | 10 µM | inhibition | 36.5%
O=c1nc(-c2ccccn2)sc2ccccc12 | ligand displacement |  |  |  | 10 µM | inhibition | 22.9%
Cc1[nH]n(-c2ccc([N+](=O)[O-])cc2)c(=O)c1C=NCCN1CCN(C(=O)c2cccc(F)c2)CC1 | enzyme activity | inhibitor |  |  | 10 µM | inhibition | 20.6%
Clc1cncc(OC[C@H]2CN(CCN3CCc4ccccc43)CCO2)c1 | ligand displacement |  | radioligand |  | 10 µM | inhibition | 37.8%
CN1CCN(C(=O)C(C)(C)c2ccc(C(=O)Nc3cn4cc(-c5cc(C(C)(C)C)cc(C(C)(C)C)c5)ccc4n3)cc2)CC1 | ligand displacement |  |  |  | 10 µM | inhibition | 57.5%
O=C(CN1CCO[C@@H](COc2ccccn2)C1)N1CCc2ccccc21 | ligand displacement |  | radioligand |  | 10 µM | inhibition | -15.6%
COc1ccc(N2CCN(CC(O)COc3ccc(C(C)=O)cc3OC)CC2)cc1 (stereo not shown) | enzyme activity | inhibitor |  |  | 10 µM | inhibition | 27.4%
CCS(=O)(=O)c1cc2cc(C[C@](O)(CC(C)(C)c3ccc(F)cc3C(N)=O)C(F)(F)F)[nH]c2cn1 | ligand displacement |  |  |  | 10 µM | inhibition | -12.2%
O=C(CCCN1CCC(O)(c2ccc(Br)cc2)CC1)c1ccc(F)cc1 | binding |  |  |  |  | koff | 0.00742 s⁻¹
O=C(O)[C@H]1[C@H](Cn2nnc3ccccc3c2=O)CC[C@@H]1C(=O)c1ccc(OCCC2CCOCC2)cc1 | ligand displacement |  |  |  | 10 µM | inhibition | 30.3%
c1cncc(OC[C@@H]2CN(CCN3CCc4ccccc43)CCO2)c1 | ligand displacement |  | radioligand |  | 10 µM | inhibition | 20.9%
O=C(NCc1ncc(C(F)(F)F)cc1Cl)c1ccc2c(c1)C1(CCS(=O)(=O)CC1)[C@@H](C1CC1)N2S(=O)(=O)c1ccc(F)cc1 | ligand displacement |  |  |  | 10 µM | inhibition | -8.4%
Cc1ccnc(OC[C@H]2CN(CC(=O)N3CCc4ccccc43)CCO2)c1 | ligand displacement |  | radioligand |  | 10 µM | inhibition | -7.3%
CC(=O)Nc1ccc(N2CC(O)=C(c3nc4ccccc4[nH]3)C2=N)cc1 | enzyme activity | inhibitor |  |  | 10 µM | inhibition | 17.1%
Cc1nc2cc(OCCCCN3CCN(c4cccc5c4OCCO5)CC3)ccc2s1 | β-arrestin recruitment | agonist |  | HTLA |  | Emax | 35%
COc1cc(OC)c(OC)cc1CN1CCN(Cc2c[nH]c3ccccc23)CC1 | enzyme activity | inhibitor |  |  | 10 µM | inhibition | 34.6%
C[C@H](c1ccnc(Nc2nc3ccc(-c4cc(N(C)C)ncn4)cc3[nH]2)c1)N1CCN(C(=O)CC(F)(F)F)CC1 | ligand displacement |  |  |  | 10 µM | inhibition | 5.66%
FC(F)(F)c1cccc(-c2ccc(CNCCCN3CCOCC3)o2)c1 | enzyme activity | inhibitor |  |  | 10 µM | inhibition | 48.3%
O=C(CN1CCO[C@H](COc2ccccc2)C1)N1CCc2ccccc21 | ligand displacement |  | radioligand |  | 10 µM | inhibition | 13.6%
CC(C)c1nc2cc(OCCCCN3CCN(c4cccc5c4OCCN5)CC3)ccc2s1 | β-arrestin recruitment | agonist |  | HTLA |  | Emax | 36%
Cc1ccc(OC[C@H]2CN(CCN3CCc4ccccc43)CCO2)cn1 | ligand displacement |  | radioligand |  | 10 µM | inhibition | 16.2%
CCOc1cc(N2C3COCC2CN(C(=O)[C@H]2C[C@H](O)CN2c2ccc(Cl)cc2)C3)ccc1Cl | cell-free assay |  |  |  | 10 µM | inhibition | 7.26%
O=C1c2ccccc2CCN1CCCCN1CCN(c2ccccn2)CC1 | ligand displacement |  | radioligand |  | 10 µM | inhibition | 86.6%
O=C(NCCN1CCN(C(=O)c2ccccc2)CC1)C(=O)Nc1ccccc1 | enzyme activity | inhibitor |  |  | 10 µM | inhibition | 6.4%
